For one assay, the system named is UACC-62. Put plainly: Growth inhibition of human UACC62 cells by five-dose growth inhibition assay. Type of assay: functional.
A further assay relates to OVCAR-3. Put plainly: Growth inhibition of human OVCAR3 cells by five-dose growth inhibition assay. Type of assay: functional.
Another assay concerns DU-145. Put plainly: Growth inhibition of human DU145 cells by five-dose growth inhibition assay. The format is functional.
Assay [1] addresses T1, DNA topoisomerase 1 (Homo sapiens) (UniProt P11387).
T1 sequence (whole entry): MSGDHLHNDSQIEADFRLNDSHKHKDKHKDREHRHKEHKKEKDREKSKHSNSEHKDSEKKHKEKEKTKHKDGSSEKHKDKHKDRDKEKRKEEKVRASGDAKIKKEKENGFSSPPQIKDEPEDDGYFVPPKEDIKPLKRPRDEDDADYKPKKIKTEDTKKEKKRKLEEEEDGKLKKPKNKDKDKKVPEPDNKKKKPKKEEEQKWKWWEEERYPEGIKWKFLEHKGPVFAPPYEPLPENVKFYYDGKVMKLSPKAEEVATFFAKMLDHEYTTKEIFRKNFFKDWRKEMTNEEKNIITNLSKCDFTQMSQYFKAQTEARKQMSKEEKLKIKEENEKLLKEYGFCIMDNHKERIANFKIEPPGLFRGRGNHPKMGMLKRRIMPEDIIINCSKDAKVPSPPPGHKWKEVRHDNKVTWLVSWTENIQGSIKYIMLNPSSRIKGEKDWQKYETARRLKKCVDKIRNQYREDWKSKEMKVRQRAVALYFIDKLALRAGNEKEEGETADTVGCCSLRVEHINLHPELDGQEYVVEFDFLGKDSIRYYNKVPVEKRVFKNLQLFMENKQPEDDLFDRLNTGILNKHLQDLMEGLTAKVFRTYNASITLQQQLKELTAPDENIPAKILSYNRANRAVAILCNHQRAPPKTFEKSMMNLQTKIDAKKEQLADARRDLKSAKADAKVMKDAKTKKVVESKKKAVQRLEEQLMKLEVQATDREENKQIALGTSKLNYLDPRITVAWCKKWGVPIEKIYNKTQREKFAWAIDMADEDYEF
Put plainly: Inhibition of recombinant topoisomerase 1 (unknown origin) assessed as DNA cleavage using 3'-[32P]-labeled 117-bp DNA oligonucleotide at 10 uM by PAGE assay. A digest of the protocol: (§1)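 Approx. 2 nM 3′-[³²P]-labeled double-stranded DNA incubated with recombinant Top1 and compound at 0.1, 1, 10 or 100 μM for 20 min at 25 °C. Stopped with 0.5% SDS and run on a denaturing gel. […] Run twice.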

Assay [2] concerns the target T1, DNA topoisomerase 1 (Homo sapiens). Put plainly: Inhibition of recombinant topoisomerase 1 (unknown origin) assessed as DNA cleavage using 3'-[32P]-labeled 117-bp DNA oligonucleotide at 100 uM by PAGE assay. A digest of the protocol: as §1
A further assay has as its system HOP-62. Put plainly: Growth inhibition of human HOP62 cells by five-dose growth inhibition assay. Type of assay: functional.
A short description of assay [3]: (§2) Growth inhibition of human NCI60 cells assessed as cell growth at 10 uM. The format is functional. As to conditions: read-out: Activity. A digest of the protocol:
(§3)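 NCI-60 single-dose screen at 10 μM across ~60 human cancer cell lines. Reported as growth percent relative to vehicle-treated control, averaged over all lines tested as a mean growth percent.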

Another assay deals with MCF7. Put plainly: Growth inhibition of human MCF7 cells by five-dose growth inhibition assay. Type of assay: functional.
Another assay deals with SN12C. Put plainly: Growth inhibition of human SN12C cells by five-dose growth inhibition assay. Type of assay: functional.
For assay [4], the target named is T1, DNA topoisomerase 1 (Homo sapiens). Put plainly: Inhibition of recombinant topoisomerase 1 (unknown origin) assessed as DNA cleavage using 3'-[32P]-labeled 117-bp DNA oligonucleotide at 1 uM by PAGE assay. Set-up: Activity: scale not given: the % may be the effect or the level left. A digest of the protocol: as §1
For assay [5] the target is unchanged. Put plainly: Inhibition of recombinant topoisomerase 1 (unknown origin) assessed as DNA cleavage using 3'-[32P]-labeled 117-bp DNA oligonucleotide at 0.1 uM by PAGE assay. Put shortly:
as §1

In a further assay the test system is HCT-116. Put plainly: Growth inhibition of human HCT116 cells by five-dose growth inhibition assay. Type of assay: functional.
The nature of assay [6]: Growth inhibition of human SF539 cells by five-dose growth inhibition assay. The format is functional. As to conditions: SF-539.
The next assay concerns NCI60. Described as §2. The format is functional. A digest of the protocol:
as §3

Assay [7] concerns the target Tyrosyl-DNA phosphodiesterase 1 (Homo sapiens, UniProt Q9NUW8). Put plainly: Inhibition of recombinant TPD1 (unknown origin) activity using 3'-phosphotyrosine-containing 5'-[32P]-labeled single-stranded DNA oligonucleotide by PAGE assay.
Assay [8] concerns the target T2, Tyrosyl-DNA phosphodiesterase 2 (Homo sapiens, UniProt O95551).
T2 sequence (O95551 whole entry): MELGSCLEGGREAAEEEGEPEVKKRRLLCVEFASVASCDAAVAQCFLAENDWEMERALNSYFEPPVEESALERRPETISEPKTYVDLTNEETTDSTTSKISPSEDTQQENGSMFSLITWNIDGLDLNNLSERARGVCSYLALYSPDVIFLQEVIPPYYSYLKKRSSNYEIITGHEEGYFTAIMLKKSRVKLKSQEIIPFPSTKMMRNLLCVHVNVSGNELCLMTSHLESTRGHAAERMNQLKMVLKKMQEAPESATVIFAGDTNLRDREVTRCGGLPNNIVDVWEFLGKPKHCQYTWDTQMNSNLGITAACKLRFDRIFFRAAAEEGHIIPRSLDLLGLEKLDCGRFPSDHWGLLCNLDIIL
Put plainly: Inhibition of human recombinant TPD2 activity using 5'phosphotyrosine-containing 19-mer single-stranded oligonucleotide DNA substrate by PAGE assay.

The source made the active and inactive calls. The calls are words filed in the database; no cut-off is given here. Where only a bound is given, the exact number is not on record here.

As usually defined, the GI50 is the concentration giving 50% growth inhibition. In general, IC50 refers to the concentration needed to halve the response being measured.

Sequence of Tyrosyl-DNA phosphodiesterase 1 (Q9NUW8 whole entry): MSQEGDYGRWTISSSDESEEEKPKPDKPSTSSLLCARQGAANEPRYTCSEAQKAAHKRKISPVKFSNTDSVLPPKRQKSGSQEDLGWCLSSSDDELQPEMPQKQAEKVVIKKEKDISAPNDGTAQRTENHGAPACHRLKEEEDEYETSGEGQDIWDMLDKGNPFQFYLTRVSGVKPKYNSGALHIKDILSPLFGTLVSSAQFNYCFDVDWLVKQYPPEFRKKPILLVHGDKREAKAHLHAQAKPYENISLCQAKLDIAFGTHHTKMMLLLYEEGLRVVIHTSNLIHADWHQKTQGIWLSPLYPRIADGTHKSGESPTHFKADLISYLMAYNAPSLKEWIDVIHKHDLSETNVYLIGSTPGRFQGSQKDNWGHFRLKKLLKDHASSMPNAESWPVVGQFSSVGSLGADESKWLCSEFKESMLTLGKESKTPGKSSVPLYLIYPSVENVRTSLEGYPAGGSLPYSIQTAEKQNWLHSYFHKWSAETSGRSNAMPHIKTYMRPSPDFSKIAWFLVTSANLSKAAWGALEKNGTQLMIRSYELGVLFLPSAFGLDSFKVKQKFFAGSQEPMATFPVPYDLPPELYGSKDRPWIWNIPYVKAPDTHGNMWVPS

Turning to `O=C1c2ccccc2-c2c1c1ccc(F)cc1c(=O)n2CCCn1ccnc1`, the GI50 with UACC-62 is 245 nM; in the assay on OVCAR-3 it was 1290 nM; in the assay with DU-145 it was 575 nM; with HOP-62 it was 490 nM; in the assay on MCF7 it was 135 nM; in the assay with SN12C it was 437 nM. Besides, the GI50 stood at 309 nM in the assay on HCT-116 and 417 nM in assay [6]. Also, the inhibition result in [1], in assay [2], in [4] and in [5] was “Active” each time. In addition, the growth at 10 µM in assay [3] was -8.15%. In addition, in [4], the Activity turned out to be 75%.
As for `COC(=O)c1ccc2c3c(n(C[C@H](O)CO)c(=O)c2c1)-c1ccccc1C3=O`, the result in the assay with NCI60 was inactive. For the same compound, the Activity in assay [4] turned out to be 20%.
Consider `O=C1c2ccccc2-c2c1c1ccc(C(F)(F)F)cc1c(=O)n2CCCn1ccnc1`, for which the GI50 with UACC-62 was determined as 537 nM; with OVCAR-3, 1510 nM; with DU-145, 1100 nM; in the assay with HOP-62, 407 nM; in the assay with MCF7 it was 257 nM; with SN12C, 1780 nM. For the same compound, the GI50 came out at 646 nM in the assay with HCT-116 and 1290 nM in assay [6]. Also, the growth at 10 µM in assay [3] amounted to 6.57%. Moreover, the Activity in [4] was 20%.
As for `O=C1c2ccccc2-c2c1c1ccc(Br)cc1c(=O)n2CCCn1ccnc1`, the GI50 with UACC-62 was determined as 427 nM; in the assay on OVCAR-3, 3310 nM; in the assay with DU-145, 676 nM; with HOP-62, 513 nM; with MCF7 it was 191 nM; with SN12C, 468 nM. Moreover, the GI50 with HCT-116 was found to be 251 nM; in [6] it was 676 nM. The growth at 10 µM in assay [3] is 27.3%. For the same compound, the Activity in [4] amounted to 50%.
On to `O=C1c2ccccc2-c2c1c1ccc(Cl)cc1c(=O)n2CCCn1ccnc1`, for which the GI50 amounted to 74 nM with UACC-62, 31 nM in the assay with MCF7, 110 nM in the assay on SN12C and 204 nM in [6]. For the same compound, the inhibition result in assay [1], in [2], in [4] and in assay [5] was “Active” each time. Moreover, the growth at 10 µM in [3] was determined as 0.06%. In addition, in assay [4], the Activity came to 75%.
`O=C1c2ccccc2-c2c1c1ccc(I)cc1c(=O)n2CCCn1ccnc1`: the GI50 in the assay with UACC-62 amounted to 2290 nM; in the assay on OVCAR-3, 3890 nM; with DU-145 it was 603 nM; in the assay on HOP-62, 437 nM; with MCF7 it was 74 nM; in the assay with SN12C it was 708 nM. Further, the GI50 with HCT-116 was determined as 200 nM; in assay [6], 550 nM. Moreover, in assay [3], the growth at 10 µM worked out at 43.5%. Also, the Activity in assay [4] is 50%.
Turning to `O=C1c2ccccc2-c2c1c1ccc(F)cc1c(=O)n2CCCN1CCOCC1`, the GI50 in the assay on UACC-62 turned out to be 1380 nM; in the assay on OVCAR-3, 4270 nM; in the assay on HOP-62 it was 2090 nM; in the assay on MCF7 it was 347 nM; with SN12C, 2340 nM; in the assay with HCT-116, 1290 nM. It took 2950 nM to inhibit growth in [6] by half (GI50). The inhibition result in assay [1], in [2], in assay [4] and in assay [5] was “Active” each time. For the same compound, the growth at 10 µM in assay [3] was determined as 30.3%. Moreover, in assay [4], the Activity is 75%.
For the compound `O=C1c2ccccc2-c2c1c1ccc(I)cc1c(=O)n2C[C@H](O)CO`, the GI50 was determined as 2140 nM in the assay with UACC-62; 5270 nM in the assay with OVCAR-3; 331 nM in the assay with MCF7; 4270 nM with SN12C; 631 nM with HCT-116; 3020 nM in assay [6]. The IC50 in [7] and in [8] was above 111000 nM throughout. In addition, in [3], the growth at 10 µM was found to be 39.7%. Besides, the Activity in assay [4] stood at 50%.
`O=C1c2ccccc2-c2c1c1ccncc1c(=O)n2CCCN1CCOCC1`: the result with NCI60 was inactive. Besides, in assay [4], the Activity is 50%.
As to `CSc1ccc2c3c(n(C[C@H](O)CO)c(=O)c2c1)-c1ccccc1C3=O`, the GI50 in the assay on UACC-62 was 1380 nM; in the assay with OVCAR-3, 4370 nM; in the assay with DU-145 it was 2510 nM; in the assay with HOP-62 it was 1820 nM; in the assay on MCF7 it was 427 nM; with SN12C, 1950 nM. Moreover, the GI50 was 741 nM in the assay on HCT-116 and 2340 nM in assay [6]. In addition, in assay [3], the growth at 10 µM is 39.7%. In addition, in assay [4], the Activity came to 20%.
Regarding `N#Cc1ccc2c3c(n(CCCn4ccnc4)c(=O)c2c1)-c1ccccc1C3=O`, the GI50 in the assay with UACC-62 was 407 nM; in the assay on OVCAR-3, 4680 nM; with DU-145 it was 562 nM; in the assay on HOP-62, 537 nM; in the assay on MCF7, 33 nM; in the assay with SN12C, 575 nM. The GI50 amounted to 112 nM with HCT-116 and 501 nM in [6]. In addition, in [3], the growth at 10 µM was found to be 41.1%. In addition, the Activity in assay [4] is 50%.
For the compound `O=C1c2ccccc2-c2c1c1ccc(Cl)cc1c(=O)n2CCCN1CCOCC1`, the GI50 with UACC-62 was 3310 nM; in the assay with OVCAR-3, 6030 nM; with DU-145, 4070 nM; with HOP-62 it was 2140 nM; with MCF7, 372 nM; with SN12C it was 5010 nM. Besides, the GI50 in the assay with HCT-116 is 1620 nM; in assay [6], 2400 nM. The inhibition entry in assay [1], in assay [2], in [4] and in [5] was “Active” in each case. Moreover, in assay [3], the growth at 10 µM turned out to be 44.7%. Moreover, the Activity in assay [4] amounted to 50%.
For the compound `O=C1c2ccccc2-c2c1c1ccc(I)cc1c(=O)n2CCCN1CCOCC1`, the inhibition entry in [1], in assay [2], in assay [4] and in assay [5] was “Active” in each case. Besides, the growth at 10 µM in assay [3] turned out to be 96%. Moreover, the Activity in assay [4] was 20%.

These data come from ChEMBL document CHEMBL3580647, “Discovery of potent indenoisoquinoline topoisomerase I poisons lacking the 3-nitro toxicophore” (J Med Chem, 2015).
